Results taken from ChEMBL document CHEMBL3244150, “Semisynthetic cephalosporins. Synthesis and structure-activity relationships of analogues with 7-acyl groups derived from 2-(cyanomethylthio)acetic acid or 2-[(2,2,2-trifluoroethyl)thio]acetic acid and their sulfoxides and sulfones” (1977).
Converted amounts (≈) assume the structure as drawn. The source made the active and inactive calls. The rule behind the calls is not given here.

What was measured:
[1] = system: Staphylococcus aureus; assay: Antibacterial activity against penicillin G-resistant Staphylococcus aureus HH 127 after overnight incubation by twofold agar dilution method; format: functional
Method in brief: (§1)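 MIC (ug/ml) determined by twofold agar dilution on Trypticase soy agar buffered to pH 6.0.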

[2] = system: Escherichia coli; assay: Antibacterial activity against Escherichia coli 12140 after overnight incubation by twofold agar dilution method; format: functional
Method in brief: (§2)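 Twofold agar dilution on Trypticase soy agar buffered to pH 6.0. MIC recorded in ug/ml.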

[3] = system: Klebsiella pneumoniae; assay: Antibacterial activity against Klebsiella pneumoniae 4200 after overnight incubation by twofold agar dilution method; format: functional; method in brief: as §2
[4] = system: Salmonella paratyphi; assay: Antibacterial activity against Salmonella paratyphi ATCC 12176 after overnight incubation by twofold agar dilution method; format: functional, Salmonella enterica subsp. enterica serovar Paratyphi A; conditions: Salmonella enterica; method in brief: as §1
[5] = system: Shigella flexneri; assay: Antibacterial activity against Shigella paradysenteriae HH 117 after overnight incubation by twofold agar dilution method; format: functional; method in brief: as §1
[6] = system: Klebsiella aerogenes; assay: Antibacterial activity against Enterobacter aerogenes ATCC 13048 after overnight incubation by twofold agar dilution method; format: functional; method in brief: as §2
[7] = system: Enterococcus faecalis; assay: Antibacterial activity against Streptococcus faecalis after overnight incubation by twofold agar dilution method; format: functional; method in brief: as §2
[8] = system: Pseudomonas aeruginosa; assay: Antibacterial activity against Pseudomonas aeruginosa after overnight incubation by twofold agar dilution method; format: functional, organism-based; method in brief: as §2
[9] = system: Escherichia coli; assay: Antibacterial activity against Escherichia coli 12140 infected in sc dosed mouse assessed as mouse survival after 3 days; format: functional; conditions: Escherichia coli, 12140, sc, 72 h; read-out: PD50
Method in brief: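 Mice infected ip with approximately 2 X 10 organisms per mouse of E. coli 12140 culture diluted in 5% hog gastric mucin (uniformly lethal). Fourfold dilutions dosed sc in equally divided portions at 1 and 5 h postinfection; five groups of ten mice each. Survivors observed for 3 days. PD50 = total dose (mg/kg) protecting 50% of mice, calculated by Litchfield and Wilcoxon method.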

| SMILES | MIC [1] [µg/mL] | MIC [2] [µg/mL] | MIC [3] [µg/mL] | MIC [4] [µg/mL] | MIC [5] [µg/mL] | MIC [6] [µg/mL] | MIC [7] [µg/mL] | Activity [8] | ED50 [9] [mg/kg] |
| --- | --- | --- | --- | --- | --- | --- | --- | --- | --- |
| Cn1nnnc1SCC1=C(C(=O)O)N2C(=O)[C@@H](NC(=O)CSC(F)(F)F)[C@H]2SC1 [CEFAZAFLUR] | 0.4 (≈ 0.85 µM) | 0.4 (≈ 0.85 µM) | 0.8 (≈ 1.7 µM) | 0.4 (≈ 0.85 µM) | 0.2 (≈ 0.425 µM) | 1.6 (≈ 3.4 µM) | > 13 | inactive | 2 |
| Cc1nnc(SCC2=C(C(=O)[O-])N3C(=O)[C@@H](NC(=O)C[S+]([O-])CC(F)(F)F)[C@H]3SC2)s1.[Na+] (stereo not given in full) | 0.8 | 3.1 | 3.1 | 1.6 | 0.8 | 6.3 | > 13 | inactive | 6 |
| CC(=O)OCC1=C(C(=O)[O-])N2C(=O)[C@@H](NC(=O)CSCC#N)[C@H]2SC1.[Na+] | 0.2 | 6.3 | 1.6 | 1.6 | 6.3 | > 200 | > 13 | inactive | > 200 |
| CC(=O)OCC1=C(C(=O)[O-])N2C(=O)[C@@H](NC(=O)C[S+]([O-])CC#N)[C@H]2SC1.[Na+] (stereo not given in full) | 1.6 | 12.5 | 6.3 | 3.1 | 6.3 | 25 | > 13 | inactive | 21 |
| Cn1nnnc1SCC1=C(C(=O)[O-])N2C(=O)[C@@H](NC(=O)CSCC#N)[C@H]2SC1.[Na+] | 0.4 | 0.8 | 1.6 | 0.4 | 0.8 | 12.5 | > 13 | inactive | 11 |
| Cc1nnc(SCC2=C(C(=O)O)N3C(=O)[C@@H](NC(=O)Cn4cnnn4)[C@H]3SC2)s1 [CEFAZOLIN] | 0.4 (≈ 0.88 µM) | 0.8 (≈ 1.76 µM) | 0.8 (≈ 1.76 µM) | 0.8 (≈ 1.76 µM) | 0.4 (≈ 0.88 µM) | 1.6 (≈ 3.52 µM) | > 13 | inactive | 6 |
| Cn1nnnc1SCC1=C(C(=O)[O-])N2C(=O)[C@@H](NC(=O)CSCC(F)(F)F)[C@H]2SC1.[Na+] | 0.2 | 1.6 | 3.1 | 0.8 | 0.4 | 6.3 | > 13 | inactive | 11 |
| Cc1nnc(SCC2=C(C(=O)[O-])N3C(=O)[C@@H](NC(=O)CSCC(F)(F)F)[C@H]3SC2)s1.[Na+] | 0.2 | 6.3 | 6.3 | 6.3 | 1.6 | 25 | > 13 | inactive | 33 |
| CC(=O)OCC1=C(C(=O)O)N2C(=O)[C@@H](NC(=O)CS(=O)(=O)CC#N)[C@H]2SC1 | 1.6 (≈ 3.83 µM) | 6.3 (≈ 15.1 µM) | 25 (≈ 59.9 µM) | 3.1 (≈ 7.43 µM) | 6.3 (≈ 15.1 µM) | 50 (≈ 120 µM) | > 13 | inactive | 35 |
| CC(=O)OCC1=C(C(=O)[O-])N2C(=O)[C@@H](NC(=O)CSCC(F)(F)F)[C@H]2SC1.[Na+] | 0.4 | 6.3 | 3.1 | 6.3 | 6.3 | 50 | > 13 | inactive | 184 |
